# Calls of active or inactive are those of the source. The calls are words filed in the database; no cut-off is given here. *1 amine or outer side, *2 acyl side, *3 side chain or, on linkers, in order; H or OH if unused. Where a SMILES comes first, the peptide text is derived from it. Bridges are numbered along the chain shown (N, C = ends). [ ]: non-standard residue; d: D form. N(6-aminohexyl)Gly = O=C(CN(CCCCCCN[*:3])[*:1])[*:2]; NGly(3-aminopropyl) = O=C(CN(CCCN[*:3])[*:1])[*:2]; N(2-Aminoethyl)Gly = O=C(CN(CCN[*:3])[*:1])[*:2]; Heptanedioyl = O=C(CCCCCC(=O)[*:2])[*:1]; Adipoyl = O=C(CCCCC(=O)[*:2])[*:1]; Gly(N-2-aminoethyl) = NCCNCC(=O)O; Cha = N[C@@H](CC1CCCCC1)C(=O)O; Gly(N(CH2)3NH2) = NCCCNCC(=O)O; Suc = O=C(CCC(=O)[*:2])[*:1]; hLeu = CC(C)CC[C@H](N)C(=O)O; Nva = CCC[C@H](N)C(=O)O; Dap = NC[C@H](N)C(=O)O; CO = O=C([*:1])[*:2]; Nlys = NCCCCNCC(=O)O
# Biological target: RAC-alpha serine/threonine-protein kinase (Homo sapiens, UniProt P31749)
# Sequence (P31749 whole entry): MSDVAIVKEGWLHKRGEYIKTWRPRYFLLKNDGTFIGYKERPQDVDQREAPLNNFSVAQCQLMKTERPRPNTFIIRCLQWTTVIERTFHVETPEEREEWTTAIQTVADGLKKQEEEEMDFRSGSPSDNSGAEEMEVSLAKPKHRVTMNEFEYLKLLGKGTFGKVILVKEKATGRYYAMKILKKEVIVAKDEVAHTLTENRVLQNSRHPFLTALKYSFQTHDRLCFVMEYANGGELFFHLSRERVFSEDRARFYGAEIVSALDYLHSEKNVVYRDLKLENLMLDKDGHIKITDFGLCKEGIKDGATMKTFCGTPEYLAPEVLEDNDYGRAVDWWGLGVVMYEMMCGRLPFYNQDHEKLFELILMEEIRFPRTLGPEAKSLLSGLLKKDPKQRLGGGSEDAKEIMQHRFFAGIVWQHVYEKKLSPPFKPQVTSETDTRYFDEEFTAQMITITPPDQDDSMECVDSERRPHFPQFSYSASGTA
# Assay: Inhibition of Akt using RPRTSSF peptide and [gamma32]ATP at 5 uM by cell-free radioactive assay relative to control
# Outline: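 Cell-free 32P kinase assay: HisΔPHPKBEEEFlag (0.005 units, one-step Ni-NTA partial purification), 50 mM Hepes pH 7.4, 0.1 mM EGTA, 0.1% 2-mercaptoethanol, 10 mM magnesium acetate, 3 μM RPRTSSF substrate, 10 μM [γ32P]ATP (1 μCi/well). Inhibitor at 5 μM. Activity loss expressed as percent of uninhibited reaction.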
row,Structure (SMILES),inhibition
1,CCC[C@H](NC(=O)[C@H](CCCNC(=N)N)NC(=O)CNCCCCN)C(=O)N[C@@H](Cc1ccc(O)cc1)C(=O)N[C@@H](CN)C(=O)N[C@@H](CCC(C)C)C(=O)N(CCN)CC(N)=O (H-[Nlys]R[Nva]Y[Dap][hLeu][Gly(N-2-aminoethyl)]-NH2),66%
2,CCC[C@H](NC(=O)[C@H](CCCNC(=N)N)NC(=O)[C@H](CCC)NC(=O)[C@@H](N)CCCNC(=N)N)C(=O)N[C@@H](Cc1ccc(O)cc1)C(=O)N[C@@H](CN)C(=O)N[C@@H](CCC(C)C)C(N)=O (H-R[Nva]R[Nva]Y[Dap][hLeu]-NH2),80%
3,CCC[C@H](NC(=O)[C@H](CCCNC(=N)N)NC(=O)[C@H]1CCCN1C(=O)[C@@H](N)CCCNC(=N)N)C(=O)N[C@@H](Cc1ccc(O)cc1)C(=O)N[C@@H](CN)C(=O)N[C@@H](CCC(C)C)C(N)=O,inactive
4,CCC[C@H](NC(=O)[C@H](CCCNC(=N)N)NC(=O)[C@@H](CC(=O)O)NC(=O)[C@@H](N)CCCNC(=N)N)C(=O)N[C@@H](Cc1ccc(O)cc1)C(=O)N[C@@H](CN)C(=O)N[C@@H](CCC(C)C)C(N)=O,inactive
5,CCC[C@H](NC(=O)[C@H](CCCNC(=N)N)NC(=O)[C@H](CC(=O)O)NC(=O)[C@@H](N)CCCNC(=N)N)C(=O)N[C@@H](Cc1ccc(O)cc1)C(=O)N[C@@H](CN)C(=O)N[C@@H](CCC(C)C)C(N)=O,68%
6,CCC[C@H](NC(=O)[C@H](CCCNC(=N)N)NC(=O)[C@@H](C)NC(=O)[C@@H](N)CCCNC(=N)N)C(=O)N[C@@H](Cc1ccc(O)cc1)C(=O)N[C@@H](CN)C(=O)N[C@@H](CCC(C)C)C(N)=O,inactive
7,CCC[C@H](NC(=O)[C@H](CCCNC(=N)N)NC(=O)CNCCCN)C(=O)N[C@@H](Cc1ccc(O)cc1)C(=O)N[C@@H](CN)C(=O)N[C@@H](CCC(C)C)C(=O)N(CCN)CC(N)=O (H-[Gly(N(CH2)3NH2)]R[Nva]Y[Dap][hLeu][Gly(N-2-aminoethyl)]-NH2),63%
8,CCC[C@H](NC(=O)[C@H](CCCNC(=N)N)NC(=O)[C@H](CN)NC(=O)[C@@H](N)CCCNC(=N)N)C(=O)N[C@@H](Cc1ccc(O)cc1)C(=O)N[C@@H](CN)C(=O)N[C@@H](CCC(C)C)C(N)=O,94%
9,CCC[C@H](NC(=O)[C@H](CCCNC(=N)N)NC(=O)[C@@H](CCCCN)NC(=O)[C@@H](N)CCCNC(=N)N)C(=O)N[C@@H](Cc1ccc(O)cc1)C(=O)N[C@@H](CN)C(=O)N[C@@H](CCC(C)C)C(N)=O,27%
10,CCC[C@H](NC(=O)[C@H](CCCNC(=N)N)NC(=O)[C@@H](CN)NC(=O)[C@@H](N)CCCNC(=N)N)C(=O)N[C@@H](Cc1ccc(O)cc1)C(=O)N[C@@H](CN)C(=O)N[C@@H](CCC(C)C)C(N)=O,32%
11,CCC[C@H](NC(=O)[C@H](CCCNC(=N)N)NC(=O)[C@H](CCCCN)NC(=O)[C@@H](N)CCCNC(=N)N)C(=O)N[C@@H](Cc1ccc(O)cc1)C(=O)N[C@@H](CN)C(=O)N[C@@H](CCC(C)C)C(N)=O,92%
12,CCC[C@H](NC(=O)[C@H](CCCNC(=N)N)NC(=O)[C@H](Cc1ccc(O)cc1)NC(=O)[C@@H](N)CCCNC(=N)N)C(=O)N[C@@H](Cc1ccc(O)cc1)C(=O)N[C@@H](CN)C(=O)N[C@@H](CCC(C)C)C(N)=O,74%
13,CCC[C@H](NC(=O)[C@H](CCCNC(=N)N)NC(=O)[C@H](C)NC(=O)[C@@H](N)CCCNC(=N)N)C(=O)N[C@@H](Cc1ccc(O)cc1)C(=O)N[C@@H](CN)C(=O)N[C@@H](CCC(C)C)C(N)=O,81%

# Now from value to compound:
row,inhibition,Structure (SMILES)
1,13%,CCC[C@@H]1NC(=O)[C@H](CCCNC(=N)N)NC(=O)[C@@H]2CCCN2C(=O)[C@H](CCCNC(=N)N)NC(=O)CCC(=O)NCCCCN(CC(N)=O)C(=O)[C@H](CCC(C)C)NC(=O)[C@H](CN)NC(=O)[C@H](Cc2ccc(O)cc2)NC1=O (RPR[Nva]Y[Dap][hLeu][Nlys]-NH2; linker N-8 via Suc)
2,30%,CCC[C@@H]1NC(=O)[C@H](CCCNC(=N)N)NC(=O)CN(C(=O)[C@@H](N)CCCNC(=N)N)CCNC(=O)NCCN(CC(N)=O)C(=O)[C@H](CCC(C)C)NC(=O)[C@H](CN)NC(=O)[C@H](Cc2ccc(O)cc2)NC1=O (H-R[N(2-Aminoethyl)Gly]R[Nva]Y[Dap][hLeu][N(2-Aminoethyl)Gly]-NH2; linker 2-8 via CO)
3,54%,CCC[C@@H]1NC(=O)[C@H](CCCNC(=N)N)NC(=O)CN(C(=O)[C@@H](N)CCCNC(=N)N)CCCNC(=O)NCCN(CC(N)=O)C(=O)[C@H](CCC(C)C)NC(=O)[C@H](CN)NC(=O)[C@H](Cc2ccc(O)cc2)NC1=O (H-R[NGly(3-aminopropyl)]R[Nva]Y[Dap][hLeu][N(2-Aminoethyl)Gly]-NH2; linker 2-8 via CO)
4,94%,CCC[C@@H]1NC(=O)[C@H](CCCNC(=N)N)NC(=O)CN(C(=O)[C@@H](N)CCCNC(=N)N)CCCCNC(=O)NCCCCCCN(CC(N)=O)C(=O)[C@H](CCC(C)C)NC(=O)[C@H](CN)NC(=O)[C@H](Cc2ccc(O)cc2)NC1=O (H-R[Nlys]R[Nva]Y[Dap][hLeu][N(6-aminohexyl)Gly]-NH2; linker 2-8 via CO)
5,85%,CCC[C@H](NC(=O)[C@H](CCCNC(=N)N)NC(=O)[C@H](CC1CCCCC1)NC(=O)[C@@H](N)CCCNC(=N)N)C(=O)N[C@@H](Cc1ccc(O)cc1)C(=O)N[C@@H](CN)C(=O)N[C@@H](CCC(C)C)C(N)=O (H-R[Cha]R[Nva]Y[Dap][hLeu]-NH2)
6,39%,CCC[C@@H]1NC(=O)[C@H](CCCNC(=N)N)NC(=O)CN(C(=O)[C@@H](N)CCCNC(=N)N)CCCCCCNC(=O)NCCCCCCN(CC(N)=O)C(=O)[C@H](CCC(C)C)NC(=O)[C@H](CN)NC(=O)[C@H](Cc2ccc(O)cc2)NC1=O (H-R[N(6-aminohexyl)Gly]R[Nva]Y[Dap][hLeu][N(6-aminohexyl)Gly]-NH2; linker 2-8 via CO)
7,92%,CCC[C@@H]1NC(=O)[C@H](CCCNC(=N)N)NC(=O)CN(C(=O)[C@@H](N)CCCNC(=N)N)CCCNC(=O)NCCCCN(CC(N)=O)C(=O)[C@H](CCC(C)C)NC(=O)[C@H](CN)NC(=O)[C@H](Cc2ccc(O)cc2)NC1=O (H-R[NGly(3-aminopropyl)]R[Nva]Y[Dap][hLeu][Nlys]-NH2; linker 2-8 via CO)
8,30%,CCC[C@@H]1NC(=O)[C@H](CCCNC(=N)N)NC(=O)[C@@H]2CCCN2C(=O)[C@H](CCCNC(=N)N)NC(=O)CCCCCC(=O)NCCCCCCN(CC(N)=O)C(=O)[C@H](CCC(C)C)NC(=O)[C@H](CN)NC(=O)[C@H](Cc2ccc(O)cc2)NC1=O (RPR[Nva]Y[Dap][hLeu][N(6-aminohexyl)Gly]-NH2; linker N-8 via Heptanedioyl)
9,25%,CCC[C@@H]1NC(=O)[C@H](CCCNC(=N)N)NC(=O)[C@@H]2CCCN2C(=O)[C@H](CCCNC(=N)N)NC(=O)CCC(=O)NCCCCCCN(CC(N)=O)C(=O)[C@H](CCC(C)C)NC(=O)[C@H](CN)NC(=O)[C@H](Cc2ccc(O)cc2)NC1=O (RPR[Nva]Y[Dap][hLeu][N(6-aminohexyl)Gly]-NH2; linker N-8 via Suc)
10,54%,CCC[C@@H]1NC(=O)[C@H](CCCNC(=N)N)NC(=O)CN(C(=O)[C@@H](N)CCCNC(=N)N)CCCCNC(=O)NCCCN(CC(N)=O)C(=O)[C@H](CCC(C)C)NC(=O)[C@H](CN)NC(=O)[C@H](Cc2ccc(O)cc2)NC1=O (H-R[Nlys]R[Nva]Y[Dap][hLeu][NGly(3-aminopropyl)]-NH2; linker 2-8 via CO)
11,100%,CCC[C@@H]1NC(=O)[C@H](CCCNC(=N)N)NC(=O)CN(C(=O)[C@@H](N)CCCNC(=N)N)CCCCCCNC(=O)NCCCCN(CC(N)=O)C(=O)[C@H](CCC(C)C)NC(=O)[C@H](CN)NC(=O)[C@H](Cc2ccc(O)cc2)NC1=O (H-R[N(6-aminohexyl)Gly]R[Nva]Y[Dap][hLeu][Nlys]-NH2; linker 2-8 via CO)
12,84%,CCC[C@@H]1NC(=O)[C@H](CCCNC(=N)N)NC(=O)CN(C(=O)[C@@H](N)CCCNC(=N)N)CCCCNC(=O)NCCN(CC(N)=O)C(=O)[C@H](CCC(C)C)NC(=O)[C@H](CN)NC(=O)[C@H](Cc2ccc(O)cc2)NC1=O (H-R[Nlys]R[Nva]Y[Dap][hLeu][N(2-Aminoethyl)Gly]-NH2; linker 2-8 via CO)
13,30%,CCC[C@@H]1NC(=O)[C@H](CCCNC(=N)N)NC(=O)[C@@H]2CCCN2C(=O)[C@H](CCCNC(=N)N)NC(=O)CCCCC(=O)NCCCCCCN(CC(N)=O)C(=O)[C@H](CCC(C)C)NC(=O)[C@H](CN)NC(=O)[C@H](Cc2ccc(O)cc2)NC1=O (RPR[Nva]Y[Dap][hLeu][N(6-aminohexyl)Gly]-NH2; linker N-8 via Adipoyl)
14,16%,CCC[C@@H]1NC(=O)[C@H](CCCNC(=N)N)NC(=O)[C@@H]2CCCN2C(=O)[C@H](CCCNC(=N)N)NC(=O)CCCCCC(=O)NCCCCN(CC(N)=O)C(=O)[C@H](CCC(C)C)NC(=O)[C@H](CN)NC(=O)[C@H](Cc2ccc(O)cc2)NC1=O (RPR[Nva]Y[Dap][hLeu][Nlys]-NH2; linker N-8 via Heptanedioyl)
15,98%,CCC[C@@H]1NC(=O)[C@H](CCCNC(=N)N)NC(=O)CN(C(=O)[C@@H](N)CCCNC(=N)N)CCNC(=O)NCCCCN(CC(N)=O)C(=O)[C@H](CCC(C)C)NC(=O)[C@H](CN)NC(=O)[C@H](Cc2ccc(O)cc2)NC1=O (H-R[N(2-Aminoethyl)Gly]R[Nva]Y[Dap][hLeu][Nlys]-NH2; linker 2-8 via CO)
16,68%,CCC[C@@H]1NC(=O)[C@H](CCCNC(=N)N)NC(=O)CN(C(=O)[C@@H](N)CCCNC(=N)N)CCCCCCNC(=O)NCCN(CC(N)=O)C(=O)[C@H](CCC(C)C)NC(=O)[C@H](CN)NC(=O)[C@H](Cc2ccc(O)cc2)NC1=O (H-R[N(6-aminohexyl)Gly]R[Nva]Y[Dap][hLeu][N(2-Aminoethyl)Gly]-NH2; linker 2-8 via CO)
17,98%,CCC[C@@H]1NC(=O)[C@H](CCCNC(=N)N)NC(=O)CN(C(=O)[C@@H](N)CCCNC(=N)N)CCCNC(=O)NCCCN(CC(N)=O)C(=O)[C@H](CCC(C)C)NC(=O)[C@H](CN)NC(=O)[C@H](Cc2ccc(O)cc2)NC1=O (H-R[NGly(3-aminopropyl)]R[Nva]Y[Dap][hLeu][NGly(3-aminopropyl)]-NH2; linker 2-8 via CO)
